Our source for the cytotoxicity values is ChEMBL document CHEMBL4513216, “Probing the Open Global Health Chemical Diversity Library for Multistage-Active Starting Points for Next-Generation Antimalarials” (ACS Infect Dis, 2020).

The data set in a line: Toxicity liver stage against HepG2, at 10uM. In kind it is cell-based. To be noted: human, HepG2-A16-CD81EGFP cells; read-out: INHIBITION
Also noted: test concentration 10 uM, cell line HepG2-A16-CD81EGFP. In short, it runs like this: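 Uninfected HepG2-A16-CD81EGFP cells, 3 × 10^3 per well, 1536-well, plated on prespotted compound at 10 μM final, parasite-free screening media added to match infected plates; puromycin 10 μM positive, DMSO 0.5% negative; run in parallel with 48 h PbLuc assay at 37 °C, 5% CO2; viability by CellTiter-Glo luminescence, normalized to controls.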
Turning to `COc1cc(C)c(C(C)NC(=O)c2cccnc2N(C)C)cc1OC` (configuration not stated), the cytotoxicity at 10 µM was 1.25%.
As to `CS(=O)(=O)N1CCC(CNC(=O)C2CCC2)CC1`, the cytotoxicity at 10 µM was -2.99%.
Then `COC(=O)N1CCc2ccccc2C1C(=O)NCc1nc(C)no1` (configuration not stated), with 3.88%; and `O=C(Cn1c(=O)oc2ccccc21)NCC(O)c1ccc2c(c1)CCO2` (configuration not stated), with -6.81%; and `N#CCC(=O)NCc1nnc2n1CCN(Cc1ccsc1)C2`, with -131%.
For `COc1cc(C2SCC(=O)Nc3ccsc32)cc(OC)c1O` (configuration not stated) the value was 54.7%.
As to `CCOCCCNC(=O)CN(c1ccc(F)c(F)c1)S(C)(=O)=O`, the cytotoxicity at 10 µM worked out at 9.96%.
Then `O=c1nc(SCc2cccnc2)c2c(n1CCO)CCC2`, with -18%.
Then `COCCC(=O)N1CCN(CCN(C)C)c2ncccc2C1`, with -4.11%; and `CCCc1nc(NCCc2ccccc2)c2c(n1)c(C)nn2CC`, with 20%; and `Cc1nn(CCC(=O)N2CCN(Cc3cnn(C)c3C)CC2)c(C)c1Br`, with 4.07%.
For `CCN1CCN(S(=O)(=O)c2cc(C)c(Cl)cc2Cl)CC1` the value was -2.67%; for `CCN(CC)S(=O)(=O)N1CCCC(c2ncc3c(n2)CCN(C)C3)C1` (configuration not stated), 3.77%.
For `CCN(Cc1ccncc1)CC1(O)CCN(C(=O)c2cccc(C)n2)C1` (configuration not stated), the cytotoxicity at 10 µM was -4.08%.
For the compound `Cc1ccccc1CN1CCC(c2nn(CCN)c3nccnc23)C1` (configuration not stated), the cytotoxicity at 10 µM was -24.3%.
For `CN1CCCC(Cc2cncc(C(=O)N3CCOCC3)c2)C1` (configuration not stated) the value was 6.32%; for `Cc1nc(C2CCCN2C(=O)CCc2ccc(F)cc2)ncc1C(N)=O` (configuration not stated), -15.7%; for `CN(Cc1ccc(F)cc1)CC1(O)CCN(C(=O)c2ccsc2)C1` (configuration not stated), -28.2%.
Then `COc1ccc2c(c1)CC(NCc1cccc(OCC(N)=O)c1)CC2` (configuration not stated), with -40.4%; and `CN(CC1CC1)C(=O)c1cc2c(c(S(N)(=O)=O)c1)CCC2`, with -51.1%; and `CC(C)(C)C(=O)NCCC(=O)Nc1cc(C#N)cn1C(C)(C)C`, with 2.02%.
Consider `CC(C)c1ccccc1OCCNC(=O)N1CCC2(CC1)OCCO2`, for which the cytotoxicity at 10 µM amounted to 8.75%.
Then `O=C(Cc1c(F)cccc1Cl)Nc1cccc(N2CCCC2)c1`, with -117%.
For `OCC1(NCc2cccc(-n3cccn3)c2)CCOCC1` the value was -139%; for `O=C(NCC(O)c1ccc(Cl)s1)c1ccoc1` (configuration not stated), -3.36%; for `Cc1cc(CNc2cc(-c3ccoc3C)nn2CCO)c(C)o1`, -0.598%.
Then `CSC1(CNC(=O)N(C)Cc2sccc2C)CCOCC1`, with -57.4%; and `CN(C)CCn1ccc(NC(=O)NC(C)(C)c2nccs2)n1`, with 3.92%; and `C=C(C)CN(CC)C(=O)c1cc(C)ccc1NS(C)(=O)=O`, with 5.69%.
In the case of `CS(=O)(=O)c1ccc(CNC(=O)NCc2cc[nH]n2)cc1`, the cytotoxicity at 10 µM amounted to 1.22%.
For `CCn1cc(CN2CCN(C(=O)N3CCOCC3)CC2)cn1` the value was -52.8%; for `Cc1cc(C(=O)NC2CCCOc3cc(Cl)ccc32)n(C)n1` (configuration not stated), 1.97%.
Then `Cc1cc(CN(CC(N)=O)CC(C)C)on1`, with 6.36%; and `Cc1csc(C2NC3(CCCC3)C(=O)N2CC2CC2)n1` (configuration not stated), with 3.24%.
For `CCOCC(O)CN1CCN(C(=O)c2ccsc2)CC1` (configuration not stated) the value was 5.42%; for `CCN(CC)C(=O)CNC(=O)N1CCC(c2ccccc2)C1` (configuration not stated), 2.03%; for `CN(Cc1cnn(C)c1)C(=O)CN1CCCCC1Cn1cncn1` (configuration not stated), 17.5%.
Regarding `CN1CCN(CCCN(C)S(=O)(=O)C2CCCCC2)CC1`, the cytotoxicity at 10 µM was -9.46%.
Then `CC(C)c1nnc2n1CC(CNc1cnc3ccccc3n1)CC2` (configuration not stated), with -37.1%; and `CN(C)S(=O)(=O)NCC(O)c1cc2ccccc2s1` (configuration not stated), with -13.2%.
For the compound `Cc1nc(CN(C)C2CCN(Cc3nc4c(F)cccc4[nH]3)C2)no1` (configuration not stated), the cytotoxicity at 10 µM was -4.09%.
Turning to `CCN(CC)S(=O)(=O)CCNc1nnc(C(C)C)s1`, the cytotoxicity at 10 µM is 7.2%.
Then `OC(COCc1ccccc1)CN1CCC(Cn2cccn2)CC1` (configuration not stated), with -1.49%.
Consider `CC(C)(C)C(CCO)NC(=O)Nc1ccccc1` (configuration not stated), for which the cytotoxicity at 10 µM is -3.3%.
Then `Cn1cc(CCNC(=O)N2CCCc3c(F)cccc32)cn1`, with 14.3%.
Take `COC(=O)CN(Cc1ccccc1C)C(=O)COCC1CC1`: the cytotoxicity at 10 µM was found to be 6.87%.
Then `COc1ccc(CN(CCC#N)CCN2CCOCC2)cc1OC`, with -5.79%; and `Cc1ccc2c(c1)OC(C)CN2C(=O)CCc1cccnc1` (configuration not stated), with -52.8%; and `CC(C)OCCCN1CCCC(c2nc3ccccc3n2C(C)C)C1` (configuration not stated), with -4.06%.
Then `CCS(=O)(=O)c1ccc(N2CCC(NC(=O)c3cnn(C)c3)CC2)cc1`, with -1.69%; and `CCOc1ccc(C(=O)NS(=O)(=O)c2cncc(Br)c2)cc1OC`, with -5.07%.
For `Cc1nn(C)c(N2CCOCC2)c1CNC(C)c1ccco1` (configuration not stated) the value was -17.6%; for `CCCC(C)(C)NC(=O)c1ccc(CC2CC(=O)NC2=O)cc1` (configuration not stated), -19.7%.
In the case of `CC[C@H](C)Nc1nccc(-c2cnc3sc(C)c(C)n3c2=O)n1`, the cytotoxicity at 10 µM was 11.1%.
As to `Cc1ccc2nc(CN3CCC(O)(Cn4ccnc4)CC3)cc(O)c2c1`, the cytotoxicity at 10 µM is -47.8%.
Then `Cc1ccsc1C(Cn1ccnc1-c1ccccc1C(=O)O)N(C)C` (configuration not stated), with -2.86%; and `CNc1nc2c(c(C(=O)N3CCCC3)n1)CN(C(=O)C1CCCC1)CC2`, with -114%; and `COc1cccc(OCC2CCCN(C(=O)c3cnn(C)c3)C2)c1` (configuration not stated), with -21.4%.
For `O=C(O)C1(n2ccc(-c3ccco3)n2)CCN(Cc2cccs2)CC1` the value was -125%; for `Cc1ccc(-n2c(COC(C)C)n[nH]c2=O)cc1`, 9.47%.
With `O=C(c1ccc(S(=O)(=O)NCC(F)F)cc1)N1CC[C@H]2CNC[C@H]21`, the cytotoxicity at 10 µM was -14%.
Regarding `COc1c(C)cnc(CN(C)C2CCOC3(CCOCC3)C2)c1C` (configuration not stated), the cytotoxicity at 10 µM was -0.971%.
On to `CCN(C)C[C@@H]1CN(Cc2cccc(Cl)c2)C[C@@H]1CO`, for which the cytotoxicity at 10 µM is 2.45%.
Then `Nc1cc(C(=O)NCC2CCN(Cc3cccc(O)c3)C2)ccn1` (configuration not stated), with -8.69%; and `CCSc1ncc(CN2CC[C@@](O)(COC)C(C)(C)C2)cn1`, with -4.05%; and `COCCN(CC1CCCN(C2Cc3ccccc3C2)C1)C(=O)CO` (configuration not stated), with -6.93%.
For `O=C(NCCc1cnccn1)C1(N2CCCCC2)Cc2ccccc2C1` the value was -7.82%.
For `CC(=O)N[C@@H]1CN(Cc2ccccc2C(=O)O)C[C@H]1C(C)C` the value was 3.15%.
For the compound `CC(C)n1cnnc1CN(C)C(=O)c1cc(COc2ccccc2)[nH]n1`, the cytotoxicity at 10 µM came out at 4.58%.
For `CCCNC(=O)c1ccc(S(=O)(=O)NCC2(O)CCCNC2)cc1` (configuration not stated) the value was -48.3%; for `O=C(O)C1(Cc2ccccc2Cl)CCN(c2ncnc3[nH]ccc23)CC1`, 11%.
On to `Cc1nn(C)cc1Cn1c(=O)cnc2ccccc21`, for which the cytotoxicity at 10 µM amounted to 7.8%.
Turning to `CCN(CCO)C(=O)C1CCC(=O)N(CCc2cccc(F)c2)C1` (configuration not stated), the cytotoxicity at 10 µM was -4.15%.
As to `CCc1ncc(C(=O)N2CCCN(C3CCCC3)CC2)cn1`, the cytotoxicity at 10 µM was -7.38%.
Then `Cc1cc(-n2cccn2)ccc1CN1C[C@@H](CN(C)C)[C@@H](CO)C1`, with -9.4%; and `Cc1cc(=O)n(CC(=O)Nc2ccc(C(N)=O)cc2)nc1C`, with -10.9%.
For `Cc1nc(O)c2nnn(C[C@H]3CCCN3C(=O)c3cccc(F)c3)c2n1` the value was -0.00161%; for `Cc1cc2c(=O)n3c(nc2s1)CCN(Cc1cnc(C(C)C)nc1)CC3`, 10.5%.
For `Cc1c(C(=O)N2CCCC2c2cnn(C)c2)cnn1-c1ccccc1` (configuration not stated) the value was -23.7%; for `CC(C)(NCC(=O)NC(=O)NC1CC1)c1ccc2c(c1)OCO2`, -1.27%.
On to `Brc1cccc(-c2noc(CN3CCOCC3)n2)c1`, for which the cytotoxicity at 10 µM was -15.2%.
Then `NC(=O)c1cc(C2CCCN(CCOc3cccc(F)c3)C2)n[nH]1` (configuration not stated), with -19.6%; and `COc1ccc(CC(=O)N2CCCC2Cn2cccn2)cc1F` (configuration not stated), with -0.587%; and `Cc1cc(OCC(=O)NS(=O)(=O)c2c(C)noc2C)ccc1Cl`, with -2.07%.
For `COc1ccc(C(O)CNC(=O)Nc2cc(C)nn2C)cc1` (configuration not stated) the value was 2.33%.
Take `Cc1ncsc1C(=O)NC1CCN(Cc2ccc(C#N)cc2)CC1`: the cytotoxicity at 10 µM was -6.46%.
Then `CC(C)NC(=O)Nc1ccc(CNCc2cccc(C#N)c2)cc1`, with -7.15%; and `CCc1nnsc1C(=O)N1CCCN(Cc2nccn2C)CC1`, with -4.26%; and `CCC(CN1CCCC1)n1cncc1-c1cnn(-c2ccc(F)cc2)c1` (configuration not stated), with 5.29%.
Consider `Cn1nc(C2CCCN(Cc3ccc(F)cc3)C2)c2nccnc21` (configuration not stated), for which the cytotoxicity at 10 µM was -24.8%.
`O=C(c1cscn1)N1CC[C@]2(C[C@@H](OCCN3CCCC3)CO2)C1`: the cytotoxicity at 10 µM was found to be 0.462%.
For `CC(=O)NCC(=O)N1CCn2cc(CN3CCN(C)CC3)nc2C1` the value was -12.4%; for `CN1Cc2c(C(=O)NC3CCCCC3)ncn2-c2ccccc2S1(=O)=O`, -153%.
In the case of `Cc1ccc(CN2CCCn3c(nc(CN4CCCC4)cc3=O)C2)s1`, the cytotoxicity at 10 µM was -0.207%.
Then `Cc1c(-c2cccs2)nn2c(=O)c3c([nH]c12)CN(C(=O)C1CC1)C3`, with -4.02%.
For `CCOCCC(=O)N1C[C@@H]2CC[C@H]1CN(c1ncccn1)C2` the value was 2.53%; for `CN1CCC(n2cc3nc(N)[nH]cc-3c2=O)CC1`, 8.6%.
